Results published in ChEMBL document CHEMBL5724801, “EUbOPEN Chemogenomics Library - Multiplex” (2024).
“And” between values parts separate entries of the source, which are not always exact repeats. Equal values may be shown once.

Tested on: U2OS
Assay: Multiplex assay against U2OS
Format: toxicity, cell-based
Details: human
Outline: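 Compound was added to live cells that had been stained at seeding with Hoechst33342, BioTracker Green Microtubule Cytoskeleton Dye, MitoTracker Red and Annexin V Alexa Fluor 680, and imaging followed on a CQ1 microscope at 37°C and 5% CO2. CellPathfinder machine-learning gating divided cells into Hoechst high-intensity objects or normal cells, normal cells into healthy, pyknosed or fragmented nuclei, and pyknosed cells into mitotic or apoptotic. Tubulin, mitochondrial-mass and membrane-permeability phenotypes are per cents of healthy-nucleus cells.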

[1] = 12 h, 1 µM, compound concentration 1 uM
[2] = 12 h, 10 µM, compound concentration 10 uM
[3] = 24 h, 1 µM, compound concentration 1 uM
[4] = 24 h, 10 µM, compound concentration 10 uM
[5] = 48 h, 1 µM, compound concentration 1 uM
[6] = 48 h, 10 µM, compound concentration 10 uM

FC(F)(F)c1ccccc1-c1cc(C(F)(F)F)c2[nH]c(C3=NOC4(CCCCC4)C3)nc2c1
Population Apoptotic (%) [1]: 48.57% and 27.27% | Population Fragmented Nuclei (%) [1]: 2.24% and 1.95% | Population Healthy Nuclei (%) [1]: 87.96% and 83.77% | Population Hoechst High Intensity Objects (%) [1]: 0% | Population Membrane Permeable-Phenotype (%) [1]: 1.91% and 5.43% | Population Mitochondria Different-Phenotype (%) [1]: 0.32% and 6.98% | Population Mitotic Cells (%) [1]: 51.43% and 72.73% | Population Normal (%) [1]: 100% | Population Pyknosed Nuclei (%) [1]: 9.8% and 14.29% | Population Tubulin-Different-Phenotype (%) [1]: 0.96% and 0% | Total Cell Count [1]: 357 and 154 | Population Apoptotic (%) [2]: 51.92% and 25% | Population Fragmented Nuclei (%) [2]: 1.81% and 6.56% | Population Healthy Nuclei (%) [2]: 82.53% and 69.4% | Population Hoechst High Intensity Objects (%) [2]: 0% | Population Membrane Permeable-Phenotype (%) [2]: 18.61% and 23.62% | Population Mitotic Cells (%) [2]: 48.08% and 75% | Population Normal (%) [2]: 100% | Population Pyknosed Nuclei (%) [2]: 15.66% and 24.04% | Population Tubulin-Different-Phenotype (%) [2]: 21.17% and 11.81% | Total Cell Count [2]: 332 and 183 | Population Apoptotic (%) [3]: 53.33% and 54.17% | Population Fragmented Nuclei (%) [3]: 0.65% and 0% | Population Healthy Nuclei (%) [3]: 89.61% and 86.59% | Population Hoechst High Intensity Objects (%) [3]: 0% | Population Membrane Permeable-Phenotype (%) [3]: 1.69% and 5.16% | Population Mitochondria Different-Phenotype (%) [3]: 0.24% and 8.39% | Population Mitotic Cells (%) [3]: 46.67% and 45.83% | Population Normal (%) [3]: 100% | Population Pyknosed Nuclei (%) [3]: 9.74% and 13.41% | Population Tubulin-Different-Phenotype (%) [3]: 1.93% and 0.65% | Total Cell Count [3]: 462 and 179 | Population Apoptotic (%) [4]: 41.86% and 43.75% | Population Fragmented Nuclei (%) [4]: 2.02% and 5.56% | Population Healthy Nuclei (%) [4]: 76.26% and 70.2% | Population Hoechst High Intensity Objects (%) [4]: 0% | Population Mitotic Cells (%) [4]: 58.14% and 56.25% | Population Normal (%) [4]: 100% | Population Pyknosed Nuclei (%) [4]: 21.72% and 24.24% | Population Tubulin-Different-Phenotype (%) [4]: 24.17% and 12.95% | Total Cell Count [4]: 396 and 198 | Population Apoptotic (%) [5]: 45.78% and 50% | Population Fragmented Nuclei (%) [5]: 2.67% and 2.11% | Population Healthy Nuclei (%) [5]: 87.27% and 85.96% | Population Hoechst High Intensity Objects (%) [5]: 0.12% and 0% | Population Membrane Permeable-Phenotype (%) [5]: 0.69% and 1.63% | Population Mitochondria Different-Phenotype (%) [5]: 0.28% and 8.16% | Population Mitotic Cells (%) [5]: 54.22% and 50% | Population Normal (%) [5]: 99.88% and 100% | Population Pyknosed Nuclei (%) [5]: 10.06% and 11.93% | Population Tubulin-Different-Phenotype (%) [5]: 1.53% and 0.82% | Total Cell Count [5]: 826 and 285 | Population Apoptotic (%) [6]: 40.68% and 58.46% | Population Fragmented Nuclei (%) [6]: 3.58% and 4.76% | Population Healthy Nuclei (%) [6]: 78.04% and 69.44% | Population Hoechst High Intensity Objects (%) [6]: 0% | Population Mitotic Cells (%) [6]: 59.32% and 41.54% | Population Normal (%) [6]: 100% | Population Pyknosed Nuclei (%) [6]: 18.38% and 25.79% | Population Tubulin-Different-Phenotype (%) [6]: 19.56% and 20.57% | Total Cell Count [6]: 642 and 252

Cc1ccc(F)cc1C(=O)Nc1ccc(C(=O)N2Cc3cccn3Cc3ccccc32)c(Cl)c1 [LIXIVAPTAN]
Population Apoptotic (%) [1]: 69% and 84% | Population Healthy Nuclei (%) [1]: 55% and 82% | Population Hoechst High Intensity Objects (%) [1]: 3% | Population Membrane Permeable-Phenotype (%) [1]: 9% and 14% | Population Mitochondria Different-Phenotype (%) [1]: 9% and 10% | Population Mitotic Cells (%) [1]: 30% and 15% | Population Normal (%) [1]: 96% | Population Pyknosed Nuclei (%) [1]: 11% and 8% | Population Tubulin-Different-Phenotype (%) [1]: 7% and 11% | Total Cell Count [1]: 230 and 150 | Population Apoptotic (%) [2]: 59% and 47% | Population Fragmented Nuclei (%) [2]: 34% and 13% | Population Healthy Nuclei (%) [2]: 49% and 69% | Population Hoechst High Intensity Objects (%) [2]: 5% | Population Membrane Permeable-Phenotype (%) [2]: 79% and 63% | Population Mitochondria Different-Phenotype (%) [2]: 42% and 55% | Population Mitotic Cells (%) [2]: 40% and 52% | Population Normal (%) [2]: 94% | Population Pyknosed Nuclei (%) [2]: 16% | Population Tubulin-Different-Phenotype (%) [2]: 85% and 77% | Total Cell Count [2]: 203 and 119 | Population Apoptotic (%) [3]: 86% and 57% | Population Fragmented Nuclei (%) [3]: 26% and 14% | Population Healthy Nuclei (%) [3]: 64% and 81% | Population Hoechst High Intensity Objects (%) [3]: 1% and 4% | Population Membrane Permeable-Phenotype (%) [3]: 9% and 11% | Population Mitochondria Different-Phenotype (%) [3]: 9% and 13% | Population Normal (%) [3]: 98% and 95% | Population Pyknosed Nuclei (%) [3]: 8% and 4% | Population Tubulin-Different-Phenotype (%) [3]: 4% and 7% | Total Cell Count [3]: 257 and 171 | Population Apoptotic (%) [4]: 59% and 66% | Population Fragmented Nuclei (%) [4]: 30% and 14% | Population Healthy Nuclei (%) [4]: 50% and 67% | Population Hoechst High Intensity Objects (%) [4]: 4% | Population Membrane Permeable-Phenotype (%) [4]: 65% and 54% | Population Mitochondria Different-Phenotype (%) [4]: 63% and 67% | Population Mitotic Cells (%) [4]: 40% and 33% | Population Normal (%) [4]: 95% | Population Pyknosed Nuclei (%) [4]: 18% | Population Tubulin-Different-Phenotype (%) [4]: 75% and 66% | Total Cell Count [4]: 207 and 119 | Population Apoptotic (%) [5]: 87% and 95% | Population Fragmented Nuclei (%) [5]: 24% and 10% | Population Healthy Nuclei (%) [5]: 64% and 79% | Population Hoechst High Intensity Objects (%) [5]: 1% and 3% | Population Membrane Permeable-Phenotype (%) [5]: 9% and 13% | Population Mitochondria Different-Phenotype (%) [5]: 6% and 11% | Population Mitotic Cells (%) [5]: 12% and 5% | Population Normal (%) [5]: 98% and 96% | Population Pyknosed Nuclei (%) [5]: 11% and 10% | Population Tubulin-Different-Phenotype (%) [5]: 5% | Total Cell Count [5]: 378 and 206 | Population Apoptotic (%) [6]: 75% and 92% | Population Fragmented Nuclei (%) [6]: 32% and 18% | Population Healthy Nuclei (%) [6]: 37% and 58% | Population Hoechst High Intensity Objects (%) [6]: 5% and 12% | Population Membrane Permeable-Phenotype (%) [6]: 49% and 60% | Population Mitochondria Different-Phenotype (%) [6]: 40% and 52% | Population Normal (%) [6]: 94% and 87% | Population Pyknosed Nuclei (%) [6]: 29% and 23% | Population Tubulin-Different-Phenotype (%) [6]: 44% and 57% | Total Cell Count [6]: 232 and 137

N[C@@]1(C(=O)O)CO[C@H]2[C@H](C(=O)O)[C@H]21 [LY-379268]
Population Apoptotic (%) [1]: 85% and 100% | Population Fragmented Nuclei (%) [1]: 20% and 17% | Population Healthy Nuclei (%) [1]: 76% and 79% | Population Hoechst High Intensity Objects (%) [1]: 0% | Population Membrane Permeable-Phenotype (%) [1]: 2% and 8% | Population Mitochondria Different-Phenotype (%) [1]: 1% and 2% | Population Mitotic Cells (%) [1]: 14% and 0% | Population Normal (%) [1]: 99% | Population Pyknosed Nuclei (%) [1]: 3% and 2% | Population Tubulin-Different-Phenotype (%) [1]: 1% and 3% | Total Cell Count [1]: 211 and 108 | Population Apoptotic (%) [2]: 63% and 80% | Population Fragmented Nuclei (%) [2]: 30% and 19% | Population Healthy Nuclei (%) [2]: 61% and 77% | Population Hoechst High Intensity Objects (%) [2]: 0% and 1% | Population Membrane Permeable-Phenotype (%) [2]: 8% and 4% | Population Mitochondria Different-Phenotype (%) [2]: 2% and 1% | Population Mitotic Cells (%) [2]: 36% and 20% | Population Normal (%) [2]: 99% and 98% | Population Pyknosed Nuclei (%) [2]: 7% and 3% | Population Tubulin-Different-Phenotype (%) [2]: 3% and 1% | Total Cell Count [2]: 264 and 143 | Population Apoptotic (%) [3]: 88% and 100% | Population Fragmented Nuclei (%) [3]: 20% and 11% | Population Healthy Nuclei (%) [3]: 71% and 79% | Population Hoechst High Intensity Objects (%) [3]: 1% and 0% | Population Mitochondria Different-Phenotype (%) [3]: 1% and 2% | Population Mitotic Cells (%) [3]: 11% and 0% | Population Normal (%) [3]: 98% and 100% | Population Pyknosed Nuclei (%) [3]: 7% and 9% | Population Tubulin-Different-Phenotype (%) [3]: 1% and 6% | Total Cell Count [3]: 245 and 133 | Population Apoptotic (%) [4]: 81% and 90% | Population Fragmented Nuclei (%) [4]: 25% and 16% | Population Healthy Nuclei (%) [4]: 66% and 77% | Population Hoechst High Intensity Objects (%) [4]: 1% | Population Membrane Permeable-Phenotype (%) [4]: 8% and 4% | Population Mitochondria Different-Phenotype (%) [4]: 1% and 4% | Population Mitotic Cells (%) [4]: 18% and 10% | Population Normal (%) [4]: 98% | Population Pyknosed Nuclei (%) [4]: 7% and 6% | Population Tubulin-Different-Phenotype (%) [4]: 2% and 4% | Total Cell Count [4]: 284 and 165 | Population Apoptotic (%) [5]: 92% and 100% | Population Fragmented Nuclei (%) [5]: 13% and 15% | Population Healthy Nuclei (%) [5]: 79% and 72% | Population Hoechst High Intensity Objects (%) [5]: 1% and 2% | Population Membrane Permeable-Phenotype (%) [5]: 3% and 11% | Population Mitochondria Different-Phenotype (%) [5]: 2% and 5% | Population Mitotic Cells (%) [5]: 7% and 0% | Population Normal (%) [5]: 98% and 97% | Population Pyknosed Nuclei (%) [5]: 7% and 12% | Population Tubulin-Different-Phenotype (%) [5]: 3% and 5% | Total Cell Count [5]: 348 and 178 | Population Apoptotic (%) [6]: 92% and 90% | Population Fragmented Nuclei (%) [6]: 24% and 11% | Population Healthy Nuclei (%) [6]: 68% and 83% | Population Hoechst High Intensity Objects (%) [6]: 2% | Population Membrane Permeable-Phenotype (%) [6]: 9% and 3% | Population Mitochondria Different-Phenotype (%) [6]: 2% | Population Mitotic Cells (%) [6]: 7% and 9% | Population Normal (%) [6]: 97% | Population Pyknosed Nuclei (%) [6]: 7% and 4% | Population Tubulin-Different-Phenotype (%) [6]: 3% | Total Cell Count [6]: 383 and 228
